Measured values from paper PMC3761190 (The British Journal of Dermatology, 2013).
Like-named read-outs stand apart in the source and are kept apart here. Each block holds one molecule with its values, some of them ahead of it.

Assays:
[1] = Plasma pharmacokinetics after 4 weeks of topical treatment; assay type: in vivo, human; details: approx. 1.5% BSA, comparator Pfizer, data on file
In short: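 Adults with mild-to-moderate chronic plaque psoriasis applied test-compound ointment (one formulation 2%, 20 mg g−1) twice daily for 4 weeks at 3 mg cm−2 to a fixed 300 cm2 area. Week-4 plasma sampled predose and 1, 2, 4–9 h post-dose.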

[2] = tested on: plaque psoriasis; details: cited from earlier work; for Mean total lesion score decrease from baseline: week 4
[3] = tested on: psoriasis; details: week 4; 13-point scale; cited from earlier work

Mean systemic exposure lower than with oral tofacitinib 2 mg twice daily [1]: approximately 40 fold
Compound: C[C@@H]1CCN(C(=O)CC#N)C[C@@H]1N(C)c1ncnc2[nH]ccc12 [tofacitinib, Tofacitinib]

Compound: N#CC[C@H](C1CCCC1)n1cc(-c2ncnc3[nH]ccc23)cn1 [INCB018424]
Tolerability of topical application ([2]; cream, 4 weeks): well tolerated
Mean total lesion score decrease from baseline ([2]; 1.0% cream daily): 53%
Mean total lesion score decrease from baseline ([2]; 1.5% cream twice daily): 54%

Compound: CCC(=O)OCC(=O)[C@@]1(OC(=O)CC)[C@@H](C)C[C@H]2[C@@H]3CCC4=CC(=O)C=C[C@]4(C)[C@@]3(F)[C@@H](O)C[C@@]21C [betamethasone dipropionate]
Total lesion sum score percentage change from baseline [3]: –41%
